Data reported in ChEMBL document CHEMBL1136006, “New PET imaging agent for the serotonin transporter: [(18)F]ACF (2-[(2-amino-4-chloro-5-fluorophenyl)thio]-N,N-dimethyl-benzenmethanamine)” (J Med Chem, 2002).

Key:
[1] = tested on: Rattus norvegicus; experiment: Effect of pretreatment with methylphenidate with a dose of 2 mg/kg (i.v.) on specific binding of [18F]ACF in rat brain hippocampus; assay type: ADME, organism-based; parameters: dose 2 mg/kg, route intravenous; conditions: in vivo, iv
Outline: (§1)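 Rats pretreated iv with drug (2 mg/kg) or saline 5 min before iv [18F]ACF (50 μCi). Sacrificed 1 h after tracer. Brain regions were dissected, weighed and counted, and % dose/g was calculated against a diluted initial dose. Drug-treated rats were compared with saline controls by ANOVA/Dunnett's test (p<0.05). Three rats per point, average ± SD.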

[2] = tested on: Rattus norvegicus; experiment: Effect of pretreatment with nisoxatine with a dose of 2 mg/kg (i.v.) on specific binding of [18F]ACF in rat brain remainder; assay type: ADME, organism-based; parameters: dose 2 mg/kg, route intravenous; conditions: in vivo, iv; outline: as §1
[3] = species: Rattus norvegicus; experiment: Organ distribution of [18F]ACF radiolabeled compound in rat heart after 60 min; assay type: ADME, organism-based; conditions: in vivo, 1 h
Outline: (§2)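 Rats, three per time point, under ether anesthesia; 30 μCi tracer in 0.2 mL saline injected into femoral vein. Sacrificed by cardiac excision under ether at 2, 30, 60, 120 or 240 min. Organs removed, weighed and counted; % dose/organ calculated against counts of 1% of initial dose counted at the same time. Average of three rats ± SD.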

[4] = tested on: Rattus norvegicus; experiment: Effect of pretreatment with (+)-McN5652 with a dose of 2 mg/kg (i.v.) on specific binding of [18F]ACF in rat brain blood; assay type: ADME, organism-based; parameters: dose 2 mg/kg, route intravenous; conditions: in vivo, iv; outline: as §1
[5] = species: Rattus norvegicus; experiment: Regional brain distribution of [18F]ACF radiolabeled compound in rat remainder (rest of brain) after 120 min; assay type: ADME, organism-based; conditions: in vivo, 2 h
Outline: (§3)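 Rats (three per group) under ether anesthesia got 30 μCi tracer in 0.2 mL saline into the femoral vein and were killed by cardiac excision at the stated time. Cortex, striatum, hippocampus, cerebellum, hypothalamus and the rest of brain were dissected, weighed and gamma counted. %dose/g was taken against counts of a diluted initial dose. Regional ratios are each region's %dose/g over cerebellum's. Mean ± SD.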

[6] = species: Rattus norvegicus; experiment: Regional brain distribution of [18F]ACF radiolabeled compound in rat striatum after 60 min; assay type: ADME, organism-based; conditions: in vivo, 1 h
Outline: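 Rats, three per group, under ether anaesthesia, given 30 μCi no-carrier-added tracer in 0.2 mL saline into the femoral vein. They were killed at the stated time by cardiac excision under ether. Striatum and other brain regions were dissected, weighed and counted. %dose/g was calculated against counts of 1% of the injected dose, as mean ± SD of three rats.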

[7] = species: Rattus norvegicus; experiment: Organ distribution of [18F]-ACF radiolabeled compound in rat liver after 120 min; assay type: ADME, organism-based; conditions: in vivo, 2 h
Outline: (§4)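 Under ether anesthesia, 30 μCi no-carrier-added tracer in 0.2 mL saline injected into the femoral vein. Rats killed by cardiac excision at the stated time. Organs were removed, weighed and counted; % dose/organ was calculated against counts of a 1% initial-dose standard. Three rats per time, average ± SD.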

[8] = species: Rattus norvegicus; experiment: Organ distribution of [18F]-ACF radiolabeled compound in rat liver after 30 min; assay type: ADME, organism-based; conditions: in vivo, 0.5 h; outline: as §4
[9] = species: Rattus norvegicus; experiment: Organ distribution of [18F]ACF radiolabeled compound in rat lung after 120 min; assay type: ADME, organism-based; conditions: in vivo, 2 h; outline: as §2
[10] = species: Rattus norvegicus; experiment: Organ distribution of [18F]-ACF radiolabeled compound in rat muscle after 240 min; assay type: ADME, organism-based, Muscle tissue; conditions: in vivo, 4 h; outline: as §4
[11] = species: Rattus norvegicus; experiment: Organ distribution of [18F]-ACF radiolabeled compound in rat muscle after 2 min; assay type: ADME, organism-based, Muscle tissue; conditions: in vivo; outline: as §4
[12] = species: Rattus norvegicus; experiment: Organ distribution of [18F]-ACF radiolabeled compound in rat skin after 120 min; assay type: ADME, organism-based; conditions: in vivo, 2 h; outline: as §4
[13] = species: Rattus norvegicus; experiment: Organ distribution of [18F]ACF radiolabeled compound in rat skin after 2 min; assay type: ADME, organism-based; conditions: in vivo; outline: as §2
[14] = species: Rattus norvegicus; experiment: Organ distribution of [18F]-ACF radiolabeled compound in rat spleen after 120 min; assay type: ADME, organism-based; conditions: in vivo, 2 h; outline: as §4
[15] = species: Rattus norvegicus; experiment: Regional brain distribution of [18F]-ACF radiolabeled compound in rat cerebellum after 2 min; assay type: ADME, organism-based; conditions: in vivo; outline: as §3
[16] = species: Rattus norvegicus; experiment: Regional brain distribution of [18F]ACF radiolabeled compound in rat cerebellum after 60 min; assay type: ADME, organism-based; conditions: in vivo, 1 h; outline: as §3
[17] = species: Rattus norvegicus; experiment: Regional brain distribution of [18F]-ACF radiolabeled compound in rat cortex after 240 min; assay type: ADME, organism-based; conditions: in vivo, 4 h; outline: as §3
[18] = species: Rattus norvegicus; experiment: Organ distribution of [18F]ACF radiolabeled compound in rat blood after 120 min; assay type: ADME, organism-based; conditions: in vivo, 2 h; outline: as §2
[19] = species: Rattus norvegicus; experiment: Organ distribution of [18F]-ACF radiolabeled compound in rat bone after 240 min; assay type: ADME, organism-based, Bone element; conditions: in vivo, 4 h; outline: as §4
[20] = species: Rattus norvegicus; experiment: Regional brain distribution of [18F]ACF radiolabeled compound in rat hippocampus after 240 min; assay type: ADME, organism-based; conditions: in vivo, 4 h; outline: as §3
[21] = species: Rattus norvegicus; experiment: Regional brain distribution of [18F]ACF radiolabeled compound in rat hippocampus after 2 min; assay type: ADME, organism-based; conditions: in vivo; outline: as §3
[22] = species: Rattus norvegicus; experiment: Organ distribution of [18F]ACF radiolabeled compound in rat brain after 240 min; assay type: ADME, organism-based; conditions: in vivo, 4 h; outline: as §2
[23] = species: Rattus norvegicus; experiment: Organ distribution of [18F]-ACF radiolabeled compound in rat brain after 30 min; assay type: ADME, organism-based; conditions: in vivo, 0.5 h; outline: as §4
[24] = species: Rattus norvegicus; experiment: Ratio of regional brain distribution of [18F]-ACF radiolabeled compound in rat cerebellum to that of cerebellum after 120 min; assay type: ADME, organism-based; conditions: in vivo, 2 h
Outline: (§5)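 Rats, three per time point, given 30 μCi tracer in 0.2 mL saline into femoral vein under ether anesthesia; killed at 2, 30, 60, 120 or 240 min. Cortex, striatum, hippocampus, cerebellum, hypothalamus and rest of brain dissected, weighed, counted; % dose/g against diluted initial dose, then each region divided by cerebellum. Average of three rats ± SD.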

[25] = species: Rattus norvegicus; experiment: Ratio of regional brain distribution of [18F]ACF radiolabeled compound in rat cerebellum to that of cerebellum after 30 min; assay type: ADME, organism-based; conditions: in vivo, 0.5 h; outline: as §3
[26] = species: Rattus norvegicus; experiment: Ratio of regional brain distribution of [18F]-ACF radiolabeled compound in rat cerebellum to that of cerebellum after 60 min; assay type: ADME, organism-based; conditions: in vivo, 1 h; outline: as §5
[27] = tested on: Rattus norvegicus; experiment: Ratio of effect of pretreatment with nisoxatine with a dose of 2 mg/kg (i.v.) on specific binding of [18F]-ACF in rat brain hippocampus to that of cerebellum; assay type: ADME, organism-based; parameters: dose 2 mg/kg, route intravenous; conditions: in vivo, iv
Outline: (§6)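 Rats (three per point) pretreated iv with competing drug at 2 mg/kg or saline (control) 5 min before iv [18F]ACF (50 μCi). At 1 h post tracer, brain regions (cortex, striatum, hippocampus, cerebellum, hypothalamus, remainder) dissected, weighed, counted as % dose/g and expressed as ratio to cerebellum. Average ± SD; ANOVA with Dunnett's test vs saline controls, p < 0.05.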

[28] = species: Rattus norvegicus; experiment: Ratio of regional brain distribution of [18F]-ACF radiolabeled compound in rat remainder to that of cerebellum after 2 min; assay type: ADME, organism-based; conditions: in vivo; outline: as §3
[29] = species: Rattus norvegicus; experiment: Ratio of regional brain distribution of [18F]ACF radiolabeled compound in rat hippocampus to that of cerebellum after 60 min; assay type: ADME, organism-based; conditions: in vivo, 1 h; outline: as §3
[30] = tested on: Rattus norvegicus; experiment: Ratio of effect of pretreatment with methylphenidate with a dose of 2 mg/kg (i.v.) on specific binding of [18F]ACF in rat brain cortex to that of cerebellum; assay type: ADME, organism-based; parameters: dose 2 mg/kg, route intravenous; conditions: in vivo, iv; outline: as §6
[31] = species: Rattus norvegicus; experiment: Ratio of regional brain distribution of [18F]-ACF radiolabeled compound in rat hypothalamus to that of cerebellum after 2 min; assay type: ADME, organism-based; conditions: in vivo; outline: as §3
[32] = species: Rattus norvegicus; experiment: Ratio of regional brain distribution of [18F]-ACF radiolabeled compound in rat hypothalamus to that of cerebellum after 30 min; assay type: ADME, organism-based; conditions: in vivo, 0.5 h; outline: as §3

**Q.** For `CN(C)Cc1ccccc1Sc1cc(F)c(Cl)cc1N`, which Dose/g [1] is on record?
**A.** The Dose/g was 0.43%.

**Q.** What about the Dose/g [2] of the same compound?
**A.** Its Dose/g is 0.41%.

**Q.** And the Dose/g [3]?
**A.** The Dose/g was 0.11 % dose/organ.

**Q.** And the Dose/g [4]?
**A.** Its Dose/g is 0.26%.

**Q.** And the Dose/g [5]?
**A.** The Dose/g was 0.12%.

**Q.** What about the Dose/g [6] of the same compound?
**A.** The Dose/g was 0.45%.

**Q.** What about the Dose/g [7] of the same compound?
**A.** The Dose/g was 5.9 % dose/organ.

**Q.** What about the Dose/g [8] of the same compound?
**A.** Its Dose/g is 15.2 % dose/organ.

**Q.** And the Dose/g [9]?
**A.** Its Dose/g is 0.32 % dose/organ.

**Q.** What about the Dose/g [10] of the same compound?
**A.** Its Dose/g is 2.08 % dose/organ.

**Q.** What about the Dose/g [11] of the same compound?
**A.** The Dose/g was 14.3 % dose/organ.

**Q.** And the Dose/g [12]?
**A.** Its Dose/g is 2.61 % dose/organ.

**Q.** And the Dose/g [13]?
**A.** The Dose/g was 4.76 % dose/organ.

**Q.** And the Dose/g [14]?
**A.** Its Dose/g is 0.06 % dose/organ.

**Q.** What about the Dose/g [15] of the same compound?
**A.** The Dose/g was 1.33%.

**Q.** What about the Dose/g [16] of the same compound?
**A.** Its Dose/g is 0.15%.

**Q.** What about the Dose/g [17] of the same compound?
**A.** Its Dose/g is 0.03%.

**Q.** What about the Dose/g [18] of the same compound?
**A.** Its Dose/g is 3.2 % dose/organ.

**Q.** What about the Dose/g [19] of the same compound?
**A.** Its Dose/g is 0.27 % dose/organ.

**Q.** And the Dose/g [20]?
**A.** The Dose/g was 0.04%.

**Q.** What about the Dose/g [21] of the same compound?
**A.** The Dose/g was 1.6%.

**Q.** And the Dose/g [22]?
**A.** The Dose/g was 0.06 % dose/organ.

**Q.** What about the Dose/g [23] of the same compound?
**A.** The Dose/g was 1.28 % dose/organ.

**Q.** And the Ratio [24]?
**A.** Its Ratio is 1.

**Q.** And the Ratio [25]?
**A.** Its Ratio is 1.

**Q.** What about the Ratio [26] of the same compound?
**A.** Its Ratio is 1.

**Q.** What about the Ratio [27] of the same compound?
**A.** Its Ratio is 2.44.

**Q.** And the Ratio [28]?
**A.** The Ratio was 1.32.

**Q.** What about the Ratio [29] of the same compound?
**A.** The Ratio was 2.91.

**Q.** And the Ratio [30]?
**A.** The Ratio was 2.02.

**Q.** What about the Ratio [31] of the same compound?
**A.** Its Ratio is 1.37.

**Q.** What about the Ratio [32] of the same compound?
**A.** Its Ratio is 2.29.
